# A selection: hits, their analogues and other compounds. The true share with any hit is near 4.2%.
# Cl transport mod: KCC2 (human) Cl- transport modulation; Q9H2X9; KCC2 cells, thallium flux FluoZin-2 fluorescence; B-score of Tl+ flux slope (higher = more flux/activation; lower = inhibition) at 10 µM; 2.2% of 190,000 active; AID 1456;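 active means thallium flux slope and its plate-corrected score both differing from the plate sample mean at a set confidence after two filtering rounds, in either direction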;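 further: slope of fluorescence scaled to starting intensity during 10 to 20 s after thallium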
# WT yeast gro inh: growth inhibition of WT yeast, mitochondrial fusion screen. mitochondrial fusion phenotypic screen, WT strain. inhibition, % at 10 µM. 2.1% of 190,000 active. AID 1362; in the data active means inhibition above about 58%; tested in S. cerevisiae
# Rad51 HR inh: blocks human Rad51 in homologous recombination; 0.085% of 200,000 active; Q06609; hRad51 DNA strand exchange, fluorescence dequenching; inhibition, % at 10 µM;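 active means inhibition above 40% at the single screening dose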;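 further: 0% = DMSO control wells and 100% = blanks with heterologous ssDNA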
#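 System: hRad51 filaments on single-stranded DNA; reagent: Fluorescein- and BHQ1-tagged 47-mer duplex; compound dosing: one concentration, 10 µM final; timing: filaments 15 min 37 °C, then compound 30 min; measured by: fluorescein emission 520 nm, excitation 485 nm; benchmarks: per-plate controls and blanks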
# Autophagy HCS: autophagy modulation, high-content screen. MEF GFP-LC3 puncta imaging; test concentration mostly 10 µM. calls only at 10 µM (by protocol). 0.98% of 190,000 active;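 active means percentage of spot-positive cells more than 3 SD above its plate mean, without a fluorescence outlier flag or 80% toxicity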;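 further: spot-positive cell cutoff set from DMSO-treated cells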
# SKKanGAS inh: inhibitors of SKKanGAS S. pyogenes growth in kanamycin (SK-promoter or general growth effect). 1.3% of 300,000 active. BacTiter-Glo, 6 h. inhibition, % at 7.5 µM;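 active means mean replicate score, as percent of positive control median, at least 50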;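 further: strain carries kanamycin resistance gene driven by streptokinase promoter and grows in 40 µg/ml kanamycin; loss of luminescence reflects streptokinase promoter inhibition or plain growth inhibition; 0% = median of DMSO wells and 100% = positive control at its reference dose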
# Ins promoter up: MIN6 insulin promoter up-regulation. AID 1625. z-score at 5 µM. MIN6 insulin promoter-GFP reporter, high-content imaging; active compounds read high. 0.3% of 190,000 active;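 active means z-score above 3 at 5 µM with at least 500 cells counted in the well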
# Active calls of the source: *; i = inactive; ? = inconclusive; . = no result given; + = active, no number.
SMILES,Cl transport mod,WT yeast gro inh,Rad51 HR inh,Autophagy HCS,SKKanGAS inh,Ins promoter up
COc1ccc(Oc2nc(-c3ccccn3)ncc2OC)cc1,.,32.9,-6.6,i,53.8*,0.09
O=C(Nc1cccc(Br)c1)c1cccc(OC(=S)N2CCOCC2)c1,.,.,.,.,0.2,.
O=[N+]([O-])c1ccc(-c2nc3ccc([N+](=O)[O-])cc3[nH]2)cc1,.,13.5,-3.5,i,-0.3,-2.63
N#Cc1ncc(Cl)c2ccccc12,0.0844,.,-8.3,.,6.4,-0.12
O=C(NC(CO)Cc1ccc([N+](=O)[O-])cc1)C(Cl)Cl (centres undefined),1.46,7.2,-4.2,i,96.8*,-0.39
Cc1c(NC(=O)C(C)OC(=O)c2ccc(Cl)nc2)c(=O)n(-c2ccccc2)n1C (centres undefined),0.974,-14.6,13.6,i,-4.1,-0.23
S=c1[nH]nc(C2CCCCC2)n1/N=C/c1c(Cl)cccc1Cl,.,.,.,.,52.2*,.
CC1CCCC(NC(=O)CCC(=O)NCc2ccccc2)C1C (centres undefined),.,.,.,.,-2.9,.
COc1ccc(CC(=O)Nc2ccc(-c3noc(-c4cc(OC)c(OC)c(OC)c4)n3)cc2)cc1,.,-0.1,-7.0,+,.,-0.36
CC1CC1C(=O)OCC(=O)NCc1ccc(Cl)cc1Cl (centres undefined),-0.471,82.5*,.,i,-3.0,0.07
CCN(CC)S(=O)(=O)c1cc(C(=O)Nc2cc(Cl)ccc2N2CCN(C)CC2)ccc1Cl,-0.297,65.4*,-3.5,i,11.2,.
CC(C)(C)c1ccc(-c2noc(-c3ccc4c(c3)CCO4)n2)cc1,0.607,.,20.1,.,82.4*,-0.22
COc1cc(/C=N/n2cnnc2)ccc1OCc1ccc(C)cc1,0.00564,28.6,1.7,i,0.1,1.38
Cc1cc2occ(CC(=O)NC3=NCCS3)c2cc1C(C)C,-1.17,14.8,-5.1,+,65.4*,.
CN(C)c1ccc(Nc2ccc([N+](=O)[O-])cn2)cc1,.,.,.,.,1.8,.
Cc1nn(Cc2ccc([N+](=O)[O-])cc2)c(=O)n1-c1ccccc1Cl,0.38,-16.5,-1.8,+,4.7,-0.8
CCOC(=O)c1c(-c2ccc(C)o2)csc1NC(=O)COC(=O)c1ccc(NC(N)=O)cc1,-0.424,3.5,3.0,i,67.9*,-1.18
O=C(CCN1C(=O)/C(=C/c2ccccc2Cl)SC1=S)NNC(=O)c1cccnc1,-1.43,.,-2.4,.,7.5,0.24
CC(NC(=O)Nc1ccc(Cl)c(Cl)c1)C(c1ccccc1)N1CCOCC1 (centres undefined),-2.52,75.0*,.,i,15.2,0.08
CCCOc1ccc(C(=O)NNC(=S)NC(=O)c2cc(-c3ccc(Cl)cc3)nc3ccccc23)cc1,1.22,-21.8,-1.8,i,99.3*,0.11
Cn1cc(/C=N\O)nc2c(=O)n(-c3ccccc3)c(=O)nc1-2,-0.413,-5.5,-0.4,i,1.7,2.87
COc1ccc(NS(=O)(=O)c2ccc(-n3nnc4ccccc43)c([N+](=O)[O-])c2)cc1,0.971,-12.5,-0.8,i,-2.3,.
CCN1C/C(=C/c2ccc(OC)c(O)c2)C(=O)/C(=C/c2ccc(OC)c(O)c2)C1,0.371,-17.3,-1.1,+,0.6,?
Nc1c(C(=O)O)sc2nc(-c3ccccc3)cc(-c3ccccc3)c12,0.416,.,-47.3,.,16.2,4.64*
COc1cc(NC(=O)c2ccc(Cl)cc2)c(OC)cc1NC(=O)CN1CCOCC1,-5.25*,23.0,8.8,i,-5.5,-0.21
SMILES,Cl transport mod,WT yeast gro inh,Rad51 HR inh,Autophagy HCS,SKKanGAS inh,Ins promoter up
CCCn1c(-c2ccncc2)n[nH]c1=S,.,-5.0,11.9,i,-0.2,0.42
CCN(CC)C(=O)C[n+]1cccc(C(N)=O)c1,1.44,-8.6,.,i,-1.0,-0.21
COc1ccc(CN2C(=O)/C(=C/c3ccc(-c4ccc(Cl)c(C(=O)O)c4)o3)SC2=S)cc1,-1.78,-8.7,i,i,.,.
Clc1ccc(-c2ccccc2)nn1,-0.0319,.,1.8,.,-2.5,-0.49
CC(C)Cn1c(/C=N/Nc2nc3ccccc3[nH]2)nc2ccccc21,-0.138,59.6*,-9.0,i,96.6*,-2.07
O=S(=O)(Nc1ccc(-n2cccc2)cc1)c1ccc(Cl)cc1Cl,.,87.9*,3.5,i,9.0,-0.32
O=C(c1ccc(Cl)c(Cl)c1)N1CCC(=O)N(C(COCc2ccc(Cl)cc2)Cc2ccccc2)CC1 (centres undefined),-0.894,45.1,6.4,i,50.5*,.
COc1ccc(CCN2CC(C(=O)NCCc3ccccn3)CCC2=O)cc1 (centres undefined),.,.,.,.,49.8*,.
CCc1ccc(Nc2n[n+](-c3ccccc3)c(-c3c(Cl)cccc3Cl)s2)cc1,.,.,.,.,87.7*,.
O=C(O)CSc1nc(-c2cccs2)cc(C(F)(F)F)n1,-0.0201,14.0,-8.8,i,14.9,0.22
O=C(NCc1ccccc1)Nc1cccn(Cc2ccc(F)cc2)c1=O,0.388,-13.6,.,i,0.9,0.11
Cc1cccc(C(=O)Nc2nnc(-c3ccncc3)o2)c1,0.701,-9.5,6.8,i,-2.5,2.4
N#Cc1c(-c2ccccc2)nc(SCc2ccc(Cl)cc2)[nH]c1=O,.,.,.,.,61.3*,.
COc1ccc(-c2cc(-c3cccs3)nc3sc(C#N)c(N)c23)cc1,0.512,6.0,-13.5,i,1.5,0.56
Cc1ccc(C(=O)N2CCc3ccccc32)cc1[N+](=O)[O-],.,.,.,.,1.1,.
COc1ccccc1C(=O)NNC(=O)c1csc(N2CCOCC2)n1,.,.,.,.,-12.8,.
NS(=O)(=O)c1ccc(N2N=C(c3ccccc3)CC2c2ccccc2)cc1 (centres undefined),1.4,71.9*,0.0,i,-7.0,-0.91
COC(=O)c1sc2nc(C)cc(-c3ccccc3)c2c1N,-0.0567,-1.9,1.4,i,6.7,.
Cc1ccc2nc(-c3ccccn3)c(Nc3ccccc3C)n2c1,-0.0594,75.8*,-8.7,i,92.5*,-2.09
COc1ccc(/C=C2/C(=O)N(Cc3ccccc3)N=C2C)cc1,0.57,8.8,4.8,i,-8.7,0.1
Cc1ccc(-c2nc(NC(=O)c3nn(C)cc3[N+](=O)[O-])sc2C)cc1,-0.0739,24.3,2.6,+,12.9,-0.68
Cc1cc(C)c(CSc2ncc(-c3ccc([N+](=O)[O-])cc3)[nH]2)c(C)c1,-0.00405,24.3,-9.9,i,73.5*,0.28
COc1ccc(C(=O)Nc2nncs2)cc1S(=O)(=O)N1CCOCC1,.,.,.,.,-0.3,.
CCn1cc(C(=O)NCCCN(CC(C)C)CC(C)C)c(=O)c2cc(S(=O)(=O)N3CCOCC3)ccc21,.,.,.,.,-13.8,.
COc1cc(/C=C2\SC(=S)N(CCC(=O)Nc3cccc(O)c3)C2=O)cc(OC)c1OC,.,.,.,.,56.7*,.
CCN(CC)C(=O)CSc1nnc([C@@H](N)C(C)C)o1,-1.57,.,1.1,.,-1.3,.
COC(=O)CNC(c1ccccc1)c1cc(C)ccc1NC(=O)c1cccc(Cl)c1 (centres undefined),-0.893,70.7*,20.2,i,5.8,-0.41
Cc1cc(/C=C2\SC(=S)N(C)C2=O)c(C)n1-c1ccc(O)cc1,0.0284,.,-40.1,.,65.1*,-0.56
Cc1ccc(N2CC(NC(=O)C3CC3)CC2=O)cc1 (centres undefined),.,.,.,.,-0.5,.
